DNMT1 block: DNMT1 (human) enzyme inhibition | AID 588458 | P26358 | 360,000 compounds, 0.83% hits | inhibition (reported as % activation of signal), % at 10 µM | DNMT1 molecular beacon, Hinp1I cleavage, fluorescence; in the data active = inhibition above about 50%
Scp-1 inhibitor: blocks human Scp-1 phosphatase activity; AID 493091; inhibition, % at 20 µM; 340,000 compounds, 0.88% hits; Q9GZU7; Recombinant Scp1, phosphopeptide, malachite green phosphate absorbance;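 active = inhibition above about 50% at 20 µM, limit read from the data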
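Assay system: SCP-1 catalytic fragment, aa 76-261 | Buffer or medium: Tris acetate buffer pH 5.5 with MgCl2 and Tween-20 | Compound: One concentration, 20 µM, with 1.0% DMSO | Also added: Phospho 17-mer peptide substrate | Signal: Absorbance at 630 nm | Incubation: 45 min enzyme reaction at room temperature | Measure: % inhibition of SCP-1 phosphate liberation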
STEP inh: blocks human striatal-enriched tyrosine phosphatase | P54829 | inhibition, % at 20 µM | 360,000 compounds, 0.25% hits | recombinant STEP, OMFP fluorogenic substrate, fluorescence;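 active = inhibition at 20 µM, scaled per plate between control wells, above about 37%, limit read from the data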
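Assay system: isolated STEP enzyme. Buffer or medium: pH 6.0 Bis-Tris with DTT and Tween 20. Also added: fluorogenic phosphatase substrate OMFP at 25 µM final. Dosing: 20 µM, 1% DMSO. Timing: 20 min reaction, room temperature, in the dark. Measured by: fluorescence intensity, excitation 480 nm, emission 540 nm. Evaluation: normalized % inhibition.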
LMPTP block: blocks human LMPTP phosphatase; recombinant LMPTP-A, OMFP fluorogenic substrate, fluorescence intensity; inhibition, % at 20 µM; 360,000 compounds, 0.22% hits;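 active = compounds that cut the enzyme signal by at least half of the control window in the single-dose screen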
Target sequence (P24666 whole entry, looked up): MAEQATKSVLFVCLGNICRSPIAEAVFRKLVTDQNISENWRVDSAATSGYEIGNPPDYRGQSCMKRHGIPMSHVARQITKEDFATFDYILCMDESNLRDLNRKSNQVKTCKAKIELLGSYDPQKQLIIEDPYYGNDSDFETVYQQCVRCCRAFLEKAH
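Test system: LMPTP-A phosphatase enzyme; input: 0.625 nM LMPTP-A final; reagent: OMFP substrate, 400 µM final; compound dosing: 20 µM single dose, 3% DMSO; incubation: 50 min dark incubation at room temperature; measured by: endpoint fluorescence intensity from OMFP dephosphorylation; measure: % inhibition relative to no-enzyme and uninhibited control wells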
Rpn11 inh: blocks the human proteasome subunit Rpn11; human 26S proteasome, Ub4-pepOG fluorescence polarization; 20S core pre-blocked with epoxomicin; AID 588493; O00487; inhibition, % at 20 µM; 360,000 compounds, 0.59% hits;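 active = inhibition at 20 µM, scaled to each plate's controls, above about 33%, limit read from the data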
Target sequence (O00487 whole entry, looked up): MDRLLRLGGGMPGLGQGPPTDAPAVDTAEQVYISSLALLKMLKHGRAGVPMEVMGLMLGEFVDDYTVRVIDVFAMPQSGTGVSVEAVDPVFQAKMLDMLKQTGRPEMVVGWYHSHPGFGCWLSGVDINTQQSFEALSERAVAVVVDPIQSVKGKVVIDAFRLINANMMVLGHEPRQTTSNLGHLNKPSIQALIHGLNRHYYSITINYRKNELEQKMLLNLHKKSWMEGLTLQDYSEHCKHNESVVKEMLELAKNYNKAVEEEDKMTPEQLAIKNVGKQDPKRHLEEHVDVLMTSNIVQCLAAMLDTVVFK
Rpn11 inh conf: Rpn11 inhibition confirmation, single concentration; shares compounds with Rpn11 inh; purified human 26S proteasome, Ub4-pepOG fluorescence polarization; proteasome pretreated with epoxomicin; inhibition, % at 20 µM; 1,900 compounds, 29% hits
MMP-2 inh: counter-screen for RPN11 inhibitors: inhibition of human MMP-2; shares compounds with Rpn11 inh; recombinant MMP-2, FRET peptide cleavage fluorescence; inhibition, % at 20 µM; 1,900 compounds, 4% hits; AID 602330;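 note: human MMP-2 activated beforehand with APMA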
Thrombin inh: thrombin (bovine) inhibition counter-screen; shares compounds with Rpn11 inh; bovine thrombin cleavage of Ub4-pepOG, fluorescence polarization; inhibition, % at 20 µM; 1,900 compounds, 13% hits; AID 602333;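 active = mean inhibition at least 40% at 20 µM, or signal 3 deviations below plate average, so some actives read negative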
Numbers stand for hits. In the library only some 2% were active in any assay of this set; here they are far more common. Cut-off read from the data, not from the text of the source, unless noted: active = inhibition above about 40%; inactive = the rest.

For CCOC(=O)c1sc2nc(N3CCOCC3)c3c(c2c1N)CCC3 the results were DNMT1 block inactive, Scp-1 inhibitor inactive, STEP inh inactive, LMPTP block inactive and Rpn11 inh inactive.
For Cc1nc(NC(=O)/C=C/c2ccco2)sc1C the results were DNMT1 block inactive, Scp-1 inhibitor inactive, STEP inh inactive, LMPTP block inactive and Rpn11 inh inactive.
COc1ccc(-n2c(NC(=O)c3ccco3)c(C#N)c3nc4ccccc4nc32)cc1 was read as DNMT1 block inactive, Scp-1 inhibitor inactive, STEP inh inactive, LMPTP block inactive and Rpn11 inh inactive.
`COc1cc(CN2c3ccccc3C(=O)CS2(=O)=O)cc(OC)c1` gave DNMT1 block inactive, Scp-1 inhibitor inactive, STEP inh inactive, LMPTP block inactive, Rpn11 inh 58.0, Rpn11 inh conf 82.1, MMP-2 inh inactive and Thrombin inh inactive.
Screening CCOc1nc(N=C(N)N)nc2c(C)cccc12 returned DNMT1 block inactive, Scp-1 inhibitor inactive, STEP inh inactive, LMPTP block inactive, Rpn11 inh 84, Rpn11 inh conf inactive, MMP-2 inh inactive and Thrombin inh inactive.
For CCNc1nc(-c2cc(C)n(Cc3ccco3)c2C)cs1 the results were DNMT1 block inactive, Scp-1 inhibitor inactive, STEP inh inactive, LMPTP block inactive and Rpn11 inh inactive.
For O=S1(=O)N=C(N(Cc2cccs2)c2ccc(O)cc2)c2ccccc21 the results were DNMT1 block inactive, Scp-1 inhibitor inactive, STEP inh inactive, LMPTP block inactive and Rpn11 inh inactive.
For COc1cc(/C=C2\SC(=O)N(CCNC(=O)c3sc4cc(F)ccc4c3Cl)C2=O)cc(OC)c1OC the results were DNMT1 block inactive, Scp-1 inhibitor inactive, STEP inh inactive, LMPTP block inactive, Rpn11 inh 42.9, Rpn11 inh conf inactive, MMP-2 inh inactive and Thrombin inh inactive.
O=c1c2ccccc2sn1-c1ccc(S(=O)(=O)N2CCCC2)cc1 was read as DNMT1 block inactive, Scp-1 inhibitor inactive, STEP inh inactive, LMPTP block inactive and Rpn11 inh inactive.
CCN(CCO)c1ccc(N=Nc2cc(C)[nH]n2)cc1 was read as DNMT1 block inactive, Scp-1 inhibitor inactive, STEP inh inactive, LMPTP block inactive, Rpn11 inh 70, Rpn11 inh conf 42, MMP-2 inh inactive and Thrombin inh inactive.
Screening CCn1c(C)[n+](CCOC(C)=O)c2cc(Cl)c(Cl)cc21 returned DNMT1 block inactive, Scp-1 inhibitor inactive, STEP inh inactive, LMPTP block inactive and Rpn11 inh inactive.
CCCCn1nnnc1C(c1ccccc1)N1CCN(c2cccc(C(F)(F)F)n2)CC1 (stereo unspecified) was read as LMPTP block inactive.
O=C1CC(=O)N(Cc2ccco2)C(=S)N1 was read as DNMT1 block 110.7, Scp-1 inhibitor 92.5, STEP inh 82.9, LMPTP block 50.6, Rpn11 inh 190.9, Rpn11 inh conf 101.8, MMP-2 inh 81.8 and Thrombin inh active.
CN1/C(=C/C=C(/C#N)C(N)=O)C(C)(C)c2ccccc21 was read as DNMT1 block inactive, Scp-1 inhibitor inactive, STEP inh inactive, LMPTP block inactive, Rpn11 inh 43.2, Rpn11 inh conf inactive, MMP-2 inh inactive and Thrombin inh inactive.
COc1ccc(Oc2ccc(/C=C/C(=O)c3ccc(O)cc3)cc2[N+](=O)[O-])cc1 was read as DNMT1 block inactive, Scp-1 inhibitor inactive, STEP inh inactive, LMPTP block inactive and Rpn11 inh inactive.
